Measurements from ChEMBL document CHEMBL5137029, “Chemically Tuning Resveratrol for the Effective Killing of Gram-Positive Pathogens” (J Nat Prod, 2022).
≈ marks a conversion by molar mass, not a printed value. Calls of active or inactive are those of the source. No cut-off for these calls is given here.

Tests used:
Bacillus cereus [1] = experiment: Inhibition of electron transport chain in Bacillus cereus ATCC 10987 by measuring reduction of resazurin upto 120 min by resazurin dye based assay; conditions: DDE = dose-dependent effect
Method in brief: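 B. cereus grown in LB to OD600 1, washed and resuspended in cMHB at OD600 0.2 with 100 μg/mL resazurin. Compounds added at the indicated concentrations; resorufin fluorescence (ex/em 550/590 nm) read every 5 min for 125 min. CCCP at 400, 200, 100 μM positive control; untreated cells and medium with resazurin negative controls; triplicate.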

Bacillus cereus [2] = experiment: Bactericidal activity against Bacillus cereus ATCC 10987 at 16 uM measured upto 24 hrs by CLSI based broth microdilution method; format: functional, organism-based
Method in brief: (§1)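 Each well then used as a 10% inoculum into fresh cMHB and incubated at 37 °C for 24 h. No regrowth in the MIC range was scored bactericidal, regrowth bacteriostatic. Triplicate.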

Bacillus cereus [3] = experiment: Antibacterial activity against Bacillus cereus ATCC 10987 assessed as membrane potential change at 0.5 to 2X MIC incubated for 20 mins by DiSC3(5) staining based assay; format: functional, organism-based
Method in brief: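 B. cereus grown in LB to OD600 1, washed in glucose-HEPES pH 7.4, OD600 0.5, loaded with 2 μM DiSC3(5) for 20 min at 37 °C for baseline. […] Gramicidin S positive control; untreated cells and dye-only medium negative controls; triplicate.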

Erythrocyte = experiment: (§2) Hemolytic activity in human erythrocytes at […] incubated for 1 hrs; format: toxicity, cell-based; conditions: erythrocyte, 1 h, […]
Bacillus cereus [4] = experiment: Antibacterial activity against Bacillus cereus ATCC 10987 assessed as decrease in membrane integrity at 2x MIC incubated for 18 hrs by propidium iodide staining assay; format: functional, organism-based
Method in brief: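 B. cereus grown 18 h in LB at 37 °C, washed in 5 mM HEPES pH 7.4 + 5 mM glucose, OD600 0.5, loaded with 10 μg/mL propidium iodide for 10 min. […] Gramicidin S positive control; triplicate.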

Bacillus cereus [5] = experiment: Bactericidal activity against Bacillus cereus ATCC 10987 at […] measured upto 24 hrs by CLSI based broth microdilution method; format: functional, organism-based; conditions: dose 128.0 µM
Staphylococcus aureus [6] = experiment: Bactericidal activity against Staphylococcus aureus LMG 8224 at […] measured upto 24 hrs by CLSI based broth microdilution method; format: functional, organism-based; conditions: dose 128.0 µM
Enterococcus faecalis [7] = experiment: Bactericidal activity against Enterococcus faecalis V583 at […] measured upto 24 hrs by CLSI based broth microdilution method; format: functional, organism-based; conditions: dose 128.0 µM
Enterococcus faecalis [8] = experiment: Antibacterial activity against Enterococcus faecalis V583 incubated for 20 hrs by CLSI based broth microdilution method; format: functional
Clostridioides difficile = experiment: Antibacterial activity against Clostridium difficile CECT531 incubated for 24 hrs by CLSI based broth microdilution method; format: functional
Clostridium perfringens = experiment: Antibacterial activity against Clostridium perfringens CECT376 incubated for 24 hrs by CLSI based broth microdilution method; format: functional
Bacillus cereus [9] = experiment: Antibacterial activity against Bacillus cereus ATCC 10987 incubated for 20 hrs by CLSI based broth microdilution method; format: functional
Staphylococcus aureus [10] = experiment: Antibacterial activity against Staphylococcus aureus LMG 8224 incubated for 20 hrs by CLSI based broth microdilution method; format: functional
Enterococcus faecalis [11] = experiment: Antibacterial activity against Enterococcus faecalis LMG 16216 incubated for 20 hrs by CLSI based broth microdilution method; format: functional
Clostridium tetani = experiment: Antibacterial activity against Clostridium tetani CECT 4629 incubated for 24 hrs by CLSI based broth microdilution method; format: functional
[12] = Antibacterial activity against Clostridium-ihumii AP5 incubated for 24 hrs by CLSI based broth microdilution method; format: functional
Staphylococcus aureus [13] = experiment: Antibacterial activity against Staphylococcus aureus LMG 10147 incubated for 20 hrs by CLSI based broth microdilution method; format: functional
Staphylococcus aureus [14] = experiment: Antibacterial activity against Staphylococcus aureus LMG 15975 incubated for 20 hrs by CLSI based broth microdilution method; format: functional
Enterococcus faecalis [15] = experiment: Antibacterial activity against Enterococcus faecalis LMG 08222 incubated for 20 hrs by CLSI based broth microdilution method; format: functional
Bacillus cereus [16] = experiment: Antibacterial activity against Bacillus cereus ATCC 14579 incubated for 20 hrs by CLSI based broth microdilution method; format: functional
Clostridium beijerinckii = experiment: Antibacterial activity against Clostridium beijerinckii B504 incubated for 24 hrs by CLSI based broth microdilution method; format: functional
Clostridium botulinum = experiment: Antibacterial activity against Clostridium botulinum CECT551 incubated for 24 hrs by CLSI based broth microdilution method; format: functional
Bacillus cereus [17] = experiment: Bactericidal activity against Bacillus cereus ATCC 10987 at 64 uM measured upto 24 hrs by CLSI based broth microdilution method; format: functional, organism-based; method in brief: as §1
Enterococcus faecalis [18] = experiment: Bactericidal activity against Enterococcus faecalis V583 at 32 uM measured upto 24 hrs by CLSI based broth microdilution method; format: functional, organism-based; method in brief: as §1
[19] = Cytotoxicity against human MRC5 cells assessed as cellular metabolism incubated for 72 hrs by MTT assay; format: toxicity, cell-based
Method in brief: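 MRC-5 cells in DMEM (1 g/L glucose) with 10% heat-inactivated FBS, 2 mM glutamine, penicillin/streptomycin, at 37 °C, 5% CO2. 5 × 10^3 cells/well seeded with increasing compound concentrations, 72 h. MTT added for 4 h, formazan dissolved in DMSO, A570 read. Sigmoidal fit for 50% growth reduction vs untreated; three independent experiments in triplicate.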

[20] = as §2; format: toxicity, cell-based, Erythrocyte; conditions: erythrocytes, read-out: Activity
Escherichia coli [21] = experiment: Antimicrobial activity against Escherichia coli LMG […] incubated for 20 hrs by CLSI based broth microdilution method; format: functional
[22] = Selectivity index, ratio of IC50 for cytotoxicity against human MRC5 cells to MIC for antibacterial activity against Clostridium tetani; format: toxicity, cell-based; conditions: read-out: Selectivity Index
[23] = Selectivity index, ratio of IC50 for cytotoxicity against human MRC5 cells to MIC for antibacterial activity against Enterococcus faecalis; format: toxicity, cell-based; conditions: read-out: Selectivity Index
Enterococcus faecalis [24] = experiment: Bactericidal activity against Enterococcus faecalis V583 measured upto 24 hrs by CLSI based broth microdilution method; format: functional; method in brief: as §1
[25] = Selectivity index, ratio of IC50 for cytotoxicity against human MRC5 cells to MIC for antibacterial activity against Staphylococcus aureus; format: toxicity, cell-based; conditions: read-out: Selectivity Index
Bacillus cereus [26] = experiment: Bactericidal activity against Bacillus cereus ATCC 10987 measured upto 24 hrs by CLSI based broth microdilution method; format: functional; method in brief: as §1
Escherichia coli [27] = experiment: Antimicrobial activity against Escherichia coli LMG […] in presence of outer membrane disturbing peptide L-11 incubated for 20 hrs by CLSI based broth microdilution method; format: functional
Enterococcus faecalis [28] = experiment: Bactericidal activity against Enterococcus faecalis V583 at 16 uM measured upto 24 hrs by CLSI based broth microdilution method; format: functional, organism-based; method in brief: as §1
[29] = Selectivity index, ratio of IC50 for cytotoxicity against human MRC5 cells to MIC for antibacterial activity against Bacillus cereus; format: toxicity, cell-based; conditions: read-out: Selectivity Index
Staphylococcus aureus [30] = experiment: Bactericidal activity against Staphylococcus aureus LMG 8224 measured upto 24 hrs by CLSI based broth microdilution method; format: functional; method in brief: as §1
Staphylococcus aureus [31] = experiment: Bactericidal activity against Staphylococcus aureus LMG 8224 at 16 uM measured upto 24 hrs by CLSI based broth microdilution method; format: functional, organism-based; method in brief: as §1
Bacillus cereus [32] = experiment: Antibacterial activity against Bacillus cereus ATCC 10987 assessed as reduction in intracellular ATP levels measured upto 120 min by BacTiter-Glo luminescent cell viability assay; format: functional, organism-based
Method in brief: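 B. cereus grown in LB to OD600 1, washed in G-HEPES, resuspended in cMHB at OD600 0.25, treated with 32 μM compound at 37 °C. At 30, 60, 120 min samples mixed with BacTiter-Glo, 5 min room temperature, luminescence read. ATP normalized to OD600, as % of untreated control. CCCP 100 μM positive control; triplicate.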

Bacillus cereus [33] = experiment: Antibacterial activity against Bacillus cereus ATCC 10987 assessed as reduction in intracellular ATP levels at 100 uM measured upto 120 min by BacTiter-Glo luminescent cell viability assay; format: functional, organism-based
Method in brief: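 B. cereus ATCC10987 was grown in LB at 37 °C to OD600 1, washed three times in G-HEPES, and resuspended in cMHB at OD600 0.25. Cells were exposed at 37 °C to compounds at 32 μM or to CCCP (100 μM, positive control). At 30, 60 and 120 min, BacTiter-Glo luminescence was read. ATP was normalised to OD600 and expressed as % of untreated cells. Run in triplicate.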

Compound	inhibition (Bacillus cereus [1])	Activity (Bacillus cereus [2])	Activity (Bacillus cereus [3])	Activity (Bacillus cereus [4])	MIC (Enterococcus faecalis [8]) [µM]	MIC (Clostridioides difficile) [µM]	MIC (Clostridium perfringens) [µM]	MIC (Bacillus cereus [9]) [µM]	MIC (Staphylococcus aureus [10]) [µM]	MIC (Enterococcus faecalis [11]) [µM]	MIC (Clostridium tetani) [µM]	MIC [12] [µM]	MIC (Staphylococcus aureus [13]) [µM]	MIC (Staphylococcus aureus [14]) [µM]	MIC (Enterococcus faecalis [15]) [µM]	MIC (Bacillus cereus [16]) [µM]	MIC (Clostridium beijerinckii) [µM]	MIC (Clostridium botulinum) [µM]	IC50 at 72 h [19] [µM]	further results
CCCCOc1cc(/C=C/c2ccc(OS(=O)(=O)O)cc2)cc(OS(=O)(=O)O)c1	Dde	Active	Active	Active																Activity (Erythrocyte): Non-Toxic
Oc1ccc(/C=C/c2cc(O)cc(O)c2)cc1 [RESVERATROL]			Active																	Activity (Bacillus cereus [5]): Active; Activity (Staphylococcus aureus [6]): Active; Activity (Erythrocyte): Non-Toxic; Activity (Enterococcus faecalis [7]): Active
GENTAMICIN					> 32	> 32	> 32	4	1											
CCCCOc1cc(O)cc(/C=C/c2ccc(O)cc2)c1					128 (≈ 36.4 µg/mL)	64 (≈ 18.2 µg/mL)	64 (≈ 18.2 µg/mL)	32 (≈ 9.1 µg/mL)	64 (≈ 18.2 µg/mL)	128 (≈ 36.4 µg/mL)	16 (≈ 4.55 µg/mL)	64 (≈ 18.2 µg/mL)	64 (≈ 18.2 µg/mL)	32 (≈ 9.1 µg/mL)	128 (≈ 36.4 µg/mL)	32 (≈ 9.1 µg/mL)	26.6 (≈ 7.56 µg/mL)	32 (≈ 9.1 µg/mL)		
CC(C)[Si](Oc1ccc(/C=C/c2cc(O)cc(O)c2)cc1)(C(C)C)C(C)C	Dde		Active	Active																Activity (Staphylococcus aureus [6]): Active; Activity (Bacillus cereus [17]): Active; Activity (Enterococcus faecalis [18]): Active
CC(C)(C)[Si](C)(C)Oc1cc(O)cc(/C=C/c2ccc(O)cc2)c1					16 (≈ 5.48 µg/mL)	26.6 (≈ 9.11 µg/mL)	32 (≈ 11 µg/mL)	16 (≈ 5.48 µg/mL)	16 (≈ 5.48 µg/mL)	16 (≈ 5.48 µg/mL)	6.6 (≈ 2.26 µg/mL)	32 (≈ 11 µg/mL)	16 (≈ 5.48 µg/mL)	16 (≈ 5.48 µg/mL)	8 (≈ 2.74 µg/mL)	16 (≈ 5.48 µg/mL)	26.6 (≈ 9.11 µg/mL)	16 (≈ 5.48 µg/mL)	2.7	hemolysis at 1 h, […] [20]: 18.4%
CC(C)(C)[Si](C)(C)Oc1ccc(/C=C/c2cc(O)cc(O)c2)cc1	Dde	Active	Active	Active	8 (≈ 2.74 µg/mL)	21.3 (≈ 7.3 µg/mL)	13.3 (≈ 4.56 µg/mL)	8 (≈ 2.74 µg/mL)	8 (≈ 2.74 µg/mL)	8 (≈ 2.74 µg/mL)	5.3 (≈ 1.82 µg/mL)	16 (≈ 5.48 µg/mL)	8 (≈ 2.74 µg/mL)	8 (≈ 2.74 µg/mL)	6.6 (≈ 2.26 µg/mL)	4 (≈ 1.37 µg/mL)	10.6 (≈ 3.63 µg/mL)	13.3 (≈ 4.56 µg/mL)	15.5	MIC (Escherichia coli [21]): > 128 µM; selectivity ratio [22]: 2; selectivity ratio [23]: 2; MIC (Enterococcus faecalis [24]): 32 µM (≈ 11 µg/mL); selectivity ratio [25]: 2; MIC (Bacillus cereus [26]): 32 µM (≈ 11 µg/mL); MIC (Escherichia coli [27]): 13.3 µM; Activity (Enterococcus faecalis [28]): Active; selectivity ratio [29]: 2; MIC (Staphylococcus aureus [30]): 32 µM (≈ 11 µg/mL); Activity (Staphylococcus aureus [31]): Active; hemolysis at 1 h, […] [20]: 12.7%
CC[Si](CC)(CC)Oc1cc(O)cc(/C=C/c2ccc(O)cc2)c1																			21.3	
CC(C)[Si](Oc1cc(O)cc(/C=C/c2ccc(O)cc2)c1)(C(C)C)C(C)C		Active	Active	Active																MIC (Enterococcus faecalis [24]): 32 µM (≈ 12.3 µg/mL); MIC (Bacillus cereus [26]): 32 µM (≈ 12.3 µg/mL); Activity (Enterococcus faecalis [28]): Active; MIC (Staphylococcus aureus [30]): 32 µM (≈ 12.3 µg/mL); Activity (Staphylococcus aureus [31]): Active; Activity (Bacillus cereus [32]): Active
N#CC(C#N)=NNc1cccc(Cl)c1																				Activity (Bacillus cereus [33]): Active
